Columns and labels:
Vasopressin V1a receptor = Vasopressin V1a receptor (Homo sapiens, UniProt P37288); test: Displacement of [125I] phenylacetyl-D-Tyr(Me)-Phe-Gln-Asn-Arg-Pro-Arg-Tyr-NH2 from human recombinant vasopressin V1a receptor expressed in HEK293 after 2 hrs by liquid scintillation counting method; assay type: cell-based
How it was run: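 Recombinant human V1a receptor expressed in HEK-293 cells, tested in 50 mM Tris-HCl pH 7.4 buffer with 5 mM MgCl2 and 0.1% BSA. Incubation 2 h at 25 °C in 1% DMSO. Compounds were ≥99% pure by HPLC and were kept at low temperature after isolation to prevent isomerization. Ki is the mean of duplicate measurements.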

Vasopressin V2 receptor = Vasopressin V2 receptor (Homo sapiens, UniProt P30518); test: Displacement of [3H] (Arg8)-vasopressin from human vasopressin V2 receptor expressed in CHOK1 cell membranes after 2 hrs by liquid scintillation counting method
Vasopressin V2 receptor, sequence (P30518 whole entry): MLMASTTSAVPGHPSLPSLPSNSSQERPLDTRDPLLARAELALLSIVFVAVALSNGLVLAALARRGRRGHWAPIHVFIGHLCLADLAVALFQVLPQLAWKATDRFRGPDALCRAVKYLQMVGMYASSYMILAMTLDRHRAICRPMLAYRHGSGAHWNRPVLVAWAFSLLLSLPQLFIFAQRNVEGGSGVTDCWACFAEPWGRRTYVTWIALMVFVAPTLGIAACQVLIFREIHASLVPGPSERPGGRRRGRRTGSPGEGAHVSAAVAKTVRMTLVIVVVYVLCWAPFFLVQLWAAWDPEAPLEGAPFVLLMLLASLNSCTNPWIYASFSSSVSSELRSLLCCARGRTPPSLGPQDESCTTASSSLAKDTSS
How it was run: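 Membranes (9 μg aliquot) prepared from CHO-K1 cells stably transfected with human V2 receptor, in 50 mM Tris-HCl pH 7.4, 10 mM MgCl2, 0.1% BSA. Incubated with 4 nM [3H](Arg8)-vasopressin for 2 h at 25 °C in 1% DMSO. Compounds were ≥99% pure by HPLC. Ki is the mean of duplicate measurements.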

Vasopressin V1a receptor, sequence (P37288 whole entry): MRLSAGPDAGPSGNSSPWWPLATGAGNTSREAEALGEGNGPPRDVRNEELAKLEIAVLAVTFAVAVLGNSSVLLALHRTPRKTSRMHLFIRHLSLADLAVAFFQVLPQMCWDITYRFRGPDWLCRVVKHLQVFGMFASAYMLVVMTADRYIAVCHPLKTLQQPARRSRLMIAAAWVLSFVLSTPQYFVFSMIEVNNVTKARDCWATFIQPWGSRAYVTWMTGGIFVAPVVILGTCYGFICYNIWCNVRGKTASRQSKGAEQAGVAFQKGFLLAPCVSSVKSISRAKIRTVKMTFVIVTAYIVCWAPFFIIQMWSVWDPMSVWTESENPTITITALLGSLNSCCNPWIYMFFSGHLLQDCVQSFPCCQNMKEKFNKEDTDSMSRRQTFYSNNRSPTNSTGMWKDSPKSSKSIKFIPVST

SMILES | Ki (Vasopressin V1a receptor) [nM] | Ki (Vasopressin V2 receptor) [nM]
Cc1ccccc1C(=O)Nc1ccc(C(=O)N2CCC[C@@H](O)c3cccc(C)c32)cc1 | 2.84 | 140
Cc1ccccc1C(=O)Nc1ccc(C(=O)N2CCC[C@@H](O)c3ccccc32)cc1 | 1.03 | 8.3
Cc1ccccc1C(=O)Nc1ccc(C(=O)N2CCC[C@H](O)c3cccc(C)c32)cc1 | 4.68 | 54
Cc1ccccc1C(=O)Nc1ccc(C(=O)N2CCC[C@H](O)c3c(C)cccc32)cc1 | 2.06 | 46
Cc1ccccc1C(=O)Nc1ccc(C(=O)N2CCCC(O)c3cccc(C)c32)cc1 (stereo not drawn) | 6.26 | 170
Cc1ccccc1C(=O)Nc1ccc(C(=O)N2CCC[C@H](O)c3ccccc32)cc1 | 1.85 | 4.87
Cc1ccccc1C(=O)Nc1ccc(C(=O)N2CCC[C@@H](O)c3c(C)cccc32)cc1 (atropisomer aR) | 78 | 1790
Cc1ccccc1C(=O)Nc1ccc(C(=O)N2CCCC(O)c3ccccc32)cc1 (racemic) | 1.58 | 7.56
Cc1ccccc1C(=O)Nc1ccc(C(=O)N2CCCC(O)c3c(C)cccc32)cc1 (racemic) | 6.75 | 160

Source: ChEMBL document CHEMBL4014319, “Tolvaptan-Type Vasopressin Receptor Ligands: Important Role of Axial Chirality in the Active Form” (J Med Chem, 2017)
